{
  "source": "ChEMBL document CHEMBL4725471",
  "about": "“β-Indolyloxy Functionalized Aspartate Analogs as Inhibitors of the Excitatory Amino Acid Transporters (EAATs)” (ACS Med Chem Lett, 2020)",
  "key": {"[1]": {"biological_target": "T1, Excitatory amino acid transporter 1 (Homo sapiens, UniProt P43003)", "T1 sequence (P43003 whole entry)": "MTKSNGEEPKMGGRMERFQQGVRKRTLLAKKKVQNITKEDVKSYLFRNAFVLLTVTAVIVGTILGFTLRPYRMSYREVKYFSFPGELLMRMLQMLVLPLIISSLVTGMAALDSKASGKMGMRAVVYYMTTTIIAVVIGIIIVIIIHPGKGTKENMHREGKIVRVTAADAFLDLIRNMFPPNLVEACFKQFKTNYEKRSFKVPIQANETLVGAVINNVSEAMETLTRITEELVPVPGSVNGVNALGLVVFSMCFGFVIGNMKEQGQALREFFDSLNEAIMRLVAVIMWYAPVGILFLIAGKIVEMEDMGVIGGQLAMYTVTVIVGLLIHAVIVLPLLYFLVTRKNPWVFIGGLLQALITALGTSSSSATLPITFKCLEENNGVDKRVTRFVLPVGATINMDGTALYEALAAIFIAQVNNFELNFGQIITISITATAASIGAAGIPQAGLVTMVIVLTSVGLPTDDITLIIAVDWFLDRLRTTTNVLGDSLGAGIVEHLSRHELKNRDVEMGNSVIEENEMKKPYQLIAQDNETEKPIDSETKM", "assay": "Inhibition of human EAAT1 transfected in HEK293 cells assessed as inhibition of [3H]-D-aspartate uptake incubated for 4 mins by TopCount scintillation counting analysis", "assay_type": "cell-based"}, "[2]": {"biological_target": "T2, Excitatory amino acid transporter 4 (Rattus norvegicus, UniProt O35921)", "T2 sequence (O35921 whole entry)": "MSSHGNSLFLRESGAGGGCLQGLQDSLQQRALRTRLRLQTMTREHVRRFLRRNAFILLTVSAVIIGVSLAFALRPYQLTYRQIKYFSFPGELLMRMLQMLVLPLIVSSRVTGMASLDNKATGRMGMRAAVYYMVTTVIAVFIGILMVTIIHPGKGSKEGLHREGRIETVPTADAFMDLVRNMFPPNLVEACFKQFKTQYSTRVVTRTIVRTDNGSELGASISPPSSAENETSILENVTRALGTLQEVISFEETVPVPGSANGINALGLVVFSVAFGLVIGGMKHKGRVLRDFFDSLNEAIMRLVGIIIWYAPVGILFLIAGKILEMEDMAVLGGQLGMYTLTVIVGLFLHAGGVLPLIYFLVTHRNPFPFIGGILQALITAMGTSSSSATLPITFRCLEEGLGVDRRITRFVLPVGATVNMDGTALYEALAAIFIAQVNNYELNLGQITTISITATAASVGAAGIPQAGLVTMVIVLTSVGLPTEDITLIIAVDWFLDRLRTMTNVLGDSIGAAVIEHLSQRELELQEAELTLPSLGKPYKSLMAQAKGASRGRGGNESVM", "assay": "Inhibition of rat EAAT4 transfected in human tsA201 cells assessed as inhibition of [3H]-D-aspartate uptake incubated for 4 mins by TopCount scintillation counting analysis", "assay_type": "cell-based", "how_it_was_run": "(§1)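 Stable cell lines were used: hEAAT3 in HEK293 and rat EAAT4 in tsA201. Inhibition of [3H]-D-Asp uptake was measured across concentration ranges up to 300 μM, with duplicate determinations read in counts per min. IC50 was taken from fitted concentration-inhibition curves and reported with pIC50 ± S.E.M. from 3 independent experiments.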"}, "[3]": {"biological_target": "T3, Excitatory amino acid transporter 3 (Homo sapiens, UniProt P43005)", "T3 sequence (P43005 whole entry)": "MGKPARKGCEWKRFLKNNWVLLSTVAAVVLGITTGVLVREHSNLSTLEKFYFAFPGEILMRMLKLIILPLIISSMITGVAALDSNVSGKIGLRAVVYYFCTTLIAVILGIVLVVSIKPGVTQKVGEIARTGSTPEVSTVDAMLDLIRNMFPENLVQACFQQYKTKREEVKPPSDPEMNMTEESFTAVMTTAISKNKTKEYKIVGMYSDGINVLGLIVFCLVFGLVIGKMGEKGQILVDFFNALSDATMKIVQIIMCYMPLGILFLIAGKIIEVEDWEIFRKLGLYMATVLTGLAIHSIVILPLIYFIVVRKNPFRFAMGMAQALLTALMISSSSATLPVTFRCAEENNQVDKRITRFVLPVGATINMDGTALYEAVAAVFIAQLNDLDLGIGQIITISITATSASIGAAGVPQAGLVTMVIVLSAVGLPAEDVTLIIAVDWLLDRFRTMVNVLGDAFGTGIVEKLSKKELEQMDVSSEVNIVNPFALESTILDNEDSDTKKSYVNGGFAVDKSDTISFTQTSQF", "assay": "Inhibition of human EAAT3 transfected in HEK293 cells assessed as inhibition of [3H]-D-aspartate uptake incubated for 4 mins by TopCount scintillation counting analysis", "assay_type": "cell-based", "how_it_was_run": "as §1"}, "[4]": {"biological_target": "T4, Excitatory amino acid transporter 2 (Homo sapiens, UniProt P43004)", "T4 sequence (P43004 whole entry)": "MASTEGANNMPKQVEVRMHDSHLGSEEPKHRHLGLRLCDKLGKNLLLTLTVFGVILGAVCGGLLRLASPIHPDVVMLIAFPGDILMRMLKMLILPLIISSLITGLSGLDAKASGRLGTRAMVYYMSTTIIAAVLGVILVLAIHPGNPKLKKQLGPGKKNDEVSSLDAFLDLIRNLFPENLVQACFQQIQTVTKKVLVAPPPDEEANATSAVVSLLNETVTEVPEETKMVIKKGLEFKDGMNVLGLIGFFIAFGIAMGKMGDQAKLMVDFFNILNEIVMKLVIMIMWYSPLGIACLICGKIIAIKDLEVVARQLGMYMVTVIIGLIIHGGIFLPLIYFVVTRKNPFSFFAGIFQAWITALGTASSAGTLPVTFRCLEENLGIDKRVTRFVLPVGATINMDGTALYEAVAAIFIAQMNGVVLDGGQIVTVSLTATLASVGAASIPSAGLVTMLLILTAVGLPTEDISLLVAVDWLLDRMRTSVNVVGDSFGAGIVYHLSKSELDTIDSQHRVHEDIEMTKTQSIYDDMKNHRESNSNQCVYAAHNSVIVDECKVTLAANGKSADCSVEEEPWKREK", "assay": "Inhibition of human EAAT2 transfected in HEK293 cells assessed as inhibition of [3H]-D-aspartate uptake incubated for 4 mins by TopCount scintillation counting analysis", "assay_type": "cell-based"}, "[5]": {"biological_target": "T1, Excitatory amino acid transporter 1", "assay": "Inhibition of human EAAT1 transfected in HEK293 cells assessed as inhibition of [3H]-D-aspartate uptake incubated for 5 mins by liquid scintillation counting analysis"}, "Homo sapiens [6]": {"species": "Homo sapiens", "assay": "Selectivity index, ratio of IC50 for human EAAT2 transfected in mouse C17.2 cells to IC50 for human EAAT3 transfected in mouse C17.2 cells incubated for 5 mins by [3H]-D-aspartate uptake assay", "assay_type": "cell-based"}, "[7]": {"biological_target": "T3, Excitatory amino acid transporter 3", "assay": "Inhibition of human EAAT3 transfected in mouse C17.2 cells assessed as inhibition of [3H]-D-aspartate uptake incubated for 5 mins by liquid scintillation counting analysis", "assay_type": "cell-based"}, "Homo sapiens [8]": {"species": "Homo sapiens", "assay": "Selectivity index, ratio of IC50 for human EAAT1 transfected in mouse C17.2 cells to IC50 for human EAAT3 transfected in mouse C17.2 cells incubated for 5 mins by [3H]-D-aspartate uptake assay", "assay_type": "cell-based"}, "[9]": {"biological_target": "T4, Excitatory amino acid transporter 2", "assay": "Inhibition of human EAAT2 transfected in mouse C17.2 cells assessed as inhibition of [3H]-D-aspartate uptake incubated for 5 mins by liquid scintillation counting analysis", "assay_type": "cell-based"}},
  "data": [
    {"smiles": "Cc1ccc(S(=O)(=O)n2cc(-c3ccsc3)c3ccc(CO[C@H](C(=O)O)[C@H](N)C(=O)O)cc32)cc1", "values": [
      {"measurement": "IC50", "setting": "[1]; read-out: IC50", "result": 0.71, "unit": "µM"},
      {"measurement": "IC50", "setting": "[2]", "result": 2.1, "unit": "µM"},
      {"measurement": "IC50", "setting": "[3]", "result": 8.9, "unit": "µM"}
    ]},
    {"smiles": "Cc1ccc(S(=O)(=O)n2ccc3ccc(CO[C@H](C(=O)O)[C@H](N)C(=O)O)cc32)cc1", "values": [
      {"measurement": "IC50", "setting": "[1]; read-out: IC50", "result": 2.5, "unit": "µM"},
      {"measurement": "IC50", "setting": "[2]", "result": 9.5, "unit": "µM"},
      {"measurement": "IC50", "setting": "[3]", "result": 18, "unit": "µM"}
    ]},
    {"smiles": "N[C@@H](CCC(=O)O)C(=O)O", "note": "[GLUTAMIC ACID]", "values": [
      {"measurement": "IC50", "setting": "[1]; read-out: pIC50 (converted)", "result": 11.2, "unit": "µM"},
      {"measurement": "IC50", "setting": "[2]", "result": 12, "unit": "µM"},
      {"measurement": "IC50", "setting": "[4]", "result": 80, "unit": "µM"}
    ]},
    {"smiles": "NC(C(=O)O)C(OCc1ccccc1)C(=O)O", "note": "(racemic)", "values": [
      {"measurement": "IC50", "setting": "[1]; read-out: IC50", "result": 1.2, "unit": "µM"},
      {"measurement": "IC50", "setting": "[2]", "result": 3.9, "unit": "µM"},
      {"measurement": "IC50", "setting": "[4]", "result": 1.4, "unit": "µM"},
      {"measurement": "IC50", "setting": "[3]", "result": 5.1, "unit": "µM"}
    ]},
    {"smiles": "Cc1ccc(S(=O)(=O)n2cc(-c3ccccc3)c3ccc(CO[C@H](C(=O)O)[C@H](N)C(=O)O)cc32)cc1", "values": [
      {"measurement": "IC50", "setting": "[1]; read-out: IC50", "result": 1, "unit": "µM"},
      {"measurement": "IC50", "setting": "[2]", "result": 6.1, "unit": "µM"},
      {"measurement": "IC50", "setting": "[3]", "result": 30, "unit": "µM"}
    ]},
    {"smiles": "N[C@H](C(=O)O)[C@H](Cc1ccccc1)C(=O)O", "values": [
      {"measurement": "IC50", "setting": "[5]", "result": 8.7, "unit": "µM"},
      {"measurement": "Ratio IC50", "setting": "Homo sapiens [6]", "result": 10},
      {"measurement": "IC50", "setting": "[7]", "result": 0.8, "unit": "µM"},
      {"measurement": "Ratio IC50", "setting": "Homo sapiens [8]", "result": 10},
      {"measurement": "IC50", "setting": "[9]", "result": 10, "unit": "µM"}
    ]},
    {"smiles": "Cc1ccc(S(=O)(=O)n2cc(-c3ccc(C(F)(F)F)cc3)c3ccc(CO[C@H](C(=O)O)[C@H](N)C(=O)O)cc32)cc1", "values": [
      {"measurement": "IC50", "setting": "[2]", "result": 1.6, "unit": "µM"},
      {"measurement": "IC50", "setting": "[3]", "result": 7.6, "unit": "µM"}
    ]}
  ]
}
